Values joined by “and” are separate entries in the source; they are usually repeats but may differ in a detail not shown here. Equal values may be shown once.
Test system: HEK-293T
Assay: Multiplex assay against HEK293T
Assay type: toxicity, cell-based
Settings: human, number of replicates 2
Summary of the method: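 Phenotypes for tubulin, mitochondrial mass and membrane permeability are expressed as per cents of healthy-nucleus cells. Cells were stained live at seeding with Hoechst33342, BioTracker Green Microtubule Cytoskeleton Dye, MitoTracker Red and Annexin V Alexa Fluor 680, then imaged after compound addition on a CQ1 microscope at 37°C and 5% CO2. Machine-learning gating in CellPathfinder separated Hoechst high-intensity objects from normal cells, divided normal cells by nuclear state (healthy, pyknosed, fragmented) and divided pyknosed cells into mitotic or apoptotic.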

[1] = 12 h, 1 µM, compound concentration 1 uM
[2] = 12 h, 10 µM, compound concentration 10 uM
[3] = 24 h, 1 µM, compound concentration 1 uM
[4] = 24 h, 10 µM, compound concentration 10 uM
[5] = 48 h, 1 µM, compound concentration 1 uM
[6] = 48 h, 10 µM, compound concentration 10 uM

## COc1ccncc1C(=O)NC(=O)Nc1ccc(-c2ccccc2)c(C(F)(F)F)c1
[1]
  Population Apoptotic (%): 56% and 45%
  Population Fragmented Nuclei (%): 2% and 4%
  Population Healthy Nuclei (%): 87% and 84%
  Population Hoechst High Intensity Objects (%): 7% and 8%
  Population Membrane Permeable-Phenotype (%): 2% and 3%
  Population Mitochondria Different-Phenotype (%): 23% and 12%
  Population Mitotic Cells (%): 43% and 54%
  Population Normal (%): 93% and 91%
  Population Pyknosed Nuclei (%): 10% and 11%
  Population Tubulin-Different-Phenotype (%): 55% and 46%
  Total Cell Count: 543 and 715
[2]
  Population Apoptotic (%): 49% and 44%
  Population Fragmented Nuclei (%): 3% and 4%
  Population Healthy Nuclei (%): 81% and 84%
  Population Hoechst High Intensity Objects (%): 7%
  Population Membrane Permeable-Phenotype (%): 2%
  Population Mitochondria Different-Phenotype (%): 28% and 21%
  Population Mitotic Cells (%): 50% and 55%
  Population Normal (%): 92%
  Population Pyknosed Nuclei (%): 14% and 11%
  Population Tubulin-Different-Phenotype (%): 66% and 52%
  Total Cell Count: 484 and 596
[3]
  Population Apoptotic (%): 43% and 39%
  Population Fragmented Nuclei (%): 3% and 5%
  Population Healthy Nuclei (%): 88% and 86%
  Population Hoechst High Intensity Objects (%): 6% and 9%
  Population Membrane Permeable-Phenotype (%): 2%
  Population Mitochondria Different-Phenotype (%): 4% and 6%
  Population Mitotic Cells (%): 56% and 60%
  Population Normal (%): 93% and 90%
  Population Pyknosed Nuclei (%): 7%
  Population Tubulin-Different-Phenotype (%): 33% and 30%
  Total Cell Count: 828 and 1052
[4]
  Population Apoptotic (%): 61% and 41%
  Population Fragmented Nuclei (%): 8% and 6%
  Population Healthy Nuclei (%): 82% and 85%
  Population Hoechst High Intensity Objects (%): 9% and 8%
  Population Membrane Permeable-Phenotype (%): 2%
  Population Mitochondria Different-Phenotype (%): 11% and 7%
  Population Mitotic Cells (%): 38% and 58%
  Population Normal (%): 90% and 91%
  Population Pyknosed Nuclei (%): 9% and 8%
  Population Tubulin-Different-Phenotype (%): 38% and 32%
  Total Cell Count: 722 and 835
[5]
  Population Apoptotic (%): 8% and 9%
  Population Fragmented Nuclei (%): 11%
  Population Healthy Nuclei (%): 85%
  Population Hoechst High Intensity Objects (%): 9%
  Population Membrane Permeable-Phenotype (%): 5% and 4%
  Population Mitochondria Different-Phenotype (%): 0%
  Population Mitotic Cells (%): 91% and 90%
  Population Normal (%): 90%
  Population Pyknosed Nuclei (%): 3%
  Population Tubulin-Different-Phenotype (%): 14% and 12%
  Total Cell Count: 2070 and 2556
[6]
  Population Apoptotic (%): 26% and 21%
  Population Fragmented Nuclei (%): 11% and 12%
  Population Healthy Nuclei (%): 84%
  Population Hoechst High Intensity Objects (%): 7% and 8%
  Population Membrane Permeable-Phenotype (%): 4% and 6%
  Population Mitochondria Different-Phenotype (%): 1%
  Population Mitotic Cells (%): 73% and 78%
  Population Normal (%): 92% and 91%
  Population Pyknosed Nuclei (%): 4% and 3%
  Population Tubulin-Different-Phenotype (%): 23% and 19%
  Total Cell Count: 1542 and 1838

## CC(C)c1c(NC(=O)Nc2ccc(Cl)cc2)c(=O)n(-c2ccccc2)n1C
[1]
  Population Apoptotic (%): 40% and 36%
  Population Fragmented Nuclei (%): 3% and 2%
  Population Healthy Nuclei (%): 85% and 86%
  Population Hoechst High Intensity Objects (%): 6% and 5%
  Population Membrane Permeable-Phenotype (%): 3% and 2%
  Population Mitochondria Different-Phenotype (%): 11% and 14%
  Population Mitotic Cells (%): 59% and 63%
  Population Normal (%): 93% and 94%
  Population Pyknosed Nuclei (%): 10% and 11%
  Population Tubulin-Different-Phenotype (%): 48% and 50%
  Total Cell Count: 880 and 697
[2]
  Population Apoptotic (%): 49% and 41%
  Population Fragmented Nuclei (%): 2% and 4%
  Population Healthy Nuclei (%): 86% and 81%
  Population Hoechst High Intensity Objects (%): 8% and 4%
  Population Membrane Permeable-Phenotype (%): 4% and 6%
  Population Mitochondria Different-Phenotype (%): 14% and 18%
  Population Mitotic Cells (%): 50% and 58%
  Population Normal (%): 91% and 95%
  Population Pyknosed Nuclei (%): 11% and 14%
  Population Tubulin-Different-Phenotype (%): 57% and 50%
  Total Cell Count: 669 and 576
[3]
  Population Apoptotic (%): 36% and 39%
  Population Fragmented Nuclei (%): 5%
  Population Healthy Nuclei (%): 87% and 88%
  Population Hoechst High Intensity Objects (%): 8%
  Population Membrane Permeable-Phenotype (%): 4% and 3%
  Population Mitochondria Different-Phenotype (%): 3% and 5%
  Population Mitotic Cells (%): 63% and 60%
  Population Normal (%): 91%
  Population Pyknosed Nuclei (%): 6% and 5%
  Population Tubulin-Different-Phenotype (%): 27% and 32%
  Total Cell Count: 1449 and 1121
[4]
  Population Apoptotic (%): 54% and 40%
  Population Fragmented Nuclei (%): 6%
  Population Healthy Nuclei (%): 85% and 83%
  Population Hoechst High Intensity Objects (%): 8% and 5%
  Population Membrane Permeable-Phenotype (%): 3%
  Population Mitochondria Different-Phenotype (%): 5% and 8%
  Population Mitotic Cells (%): 45% and 59%
  Population Normal (%): 91% and 94%
  Population Pyknosed Nuclei (%): 7% and 10%
  Population Tubulin-Different-Phenotype (%): 37% and 33%
  Total Cell Count: 1033 and 815
[5]
  Population Apoptotic (%): 10% and 15%
  Population Fragmented Nuclei (%): 14% and 10%
  Population Healthy Nuclei (%): 83% and 86%
  Population Hoechst High Intensity Objects (%): 9% and 10%
  Population Membrane Permeable-Phenotype (%): 5% and 3%
  Population Mitochondria Different-Phenotype (%): 0%
  Population Mitotic Cells (%): 89% and 84%
  Population Normal (%): 90% and 89%
  Population Pyknosed Nuclei (%): 2% and 3%
  Population Tubulin-Different-Phenotype (%): 13% and 15%
  Total Cell Count: 3573 and 2488
[6]
  Population Apoptotic (%): 16% and 17%
  Population Fragmented Nuclei (%): 15% and 13%
  Population Healthy Nuclei (%): 81% and 83%
  Population Hoechst High Intensity Objects (%): 8% and 9%
  Population Membrane Permeable-Phenotype (%): 7% and 4%
  Population Mitochondria Different-Phenotype (%): 0% and 1%
  Population Mitotic Cells (%): 83% and 82%
  Population Normal (%): 91% and 90%
  Population Pyknosed Nuclei (%): 3% and 2%
  Population Tubulin-Different-Phenotype (%): 19% and 15%
  Total Cell Count: 2549 and 1775

## CS(=O)(=O)c1ccc(C(=O)Nc2cccc(COc3cc(F)c(Br)cc3CN3CC[C@H](O)C3)c2)c(Cl)c1.O=CO
[1]
  Population Apoptotic (%): 58% and 54%
  Population Pyknosed Nuclei (%): 13% and 21%
  Total Cell Count: 586 and 531
[2]
  Population Apoptotic (%): 57% and 73%
  Population Mitotic Cells (%): 42%
  Population Pyknosed Nuclei (%): 11% and 17%
  Total Cell Count: 505 and 443
[3]
  Population Apoptotic (%): 53% and 54%
  Population Mitotic Cells (%): 46%
  Population Pyknosed Nuclei (%): 11% and 10%
  Total Cell Count: 800 and 910
[4]
  Population Apoptotic (%): 65% and 73%
  Population Mitotic Cells (%): 34%
  Population Pyknosed Nuclei (%): 16% and 13%
  Total Cell Count: 426 and 549
[5]
  Population Apoptotic (%): 18% and 28%
  Population Mitotic Cells (%): 81% and 71%
  Population Pyknosed Nuclei (%): 3% and 4%
  Total Cell Count: 2227 and 1546
[6]
  Population Apoptotic (%): 61% and 60%
  Population Mitotic Cells (%): 38% and 39%
  Population Pyknosed Nuclei (%): 10% and 8%
  Total Cell Count: 595 and 738

## CS(=O)(=O)c1ccc(C(=O)Nc2cc(F)cc(COc3cc(F)c(Br)cc3CN3CC[C@H](O)C3)c2)c(Cl)c1.O=CO
[1]
  Population Apoptotic (%): 74% and 64%
  Population Healthy Nuclei (%): 75% and 74%
  Population Normal (%): 90%
  Population Pyknosed Nuclei (%): 18% and 22%
  Total Cell Count: 602 and 632
[2]
  Population Apoptotic (%): 73% and 77%
  Population Healthy Nuclei (%): 78%
  Population Normal (%): 93% and 88%
  Total Cell Count: 459 and 415
[3]
  Population Apoptotic (%): 64% and 68%
  Population Healthy Nuclei (%): 79% and 75%
  Population Normal (%): 92% and 89%
  Total Cell Count: 818 and 876
[4]
  Population Apoptotic (%): 72% and 81%
  Population Healthy Nuclei (%): 76%
  Population Normal (%): 92% and 86%
  Total Cell Count: 492 and 449
[5]
  Population Apoptotic (%): 52% and 51%
  Population Healthy Nuclei (%): 76% and 82%
  Population Normal (%): 92% and 91%
  Population Pyknosed Nuclei (%): 3% and 4%
  Total Cell Count: 1931 and 1977
[6]
  Population Apoptotic (%): 75% and 74%
  Population Healthy Nuclei (%): 68%
  Population Normal (%): 83%
  Population Pyknosed Nuclei (%): 18%
  Total Cell Count: 551 and 447

## CS(=O)(=O)c1ccc(C(=O)Nc2ccc(F)c(COc3ccc(Br)cc3CNCCO)c2)c(Cl)c1.O=CO
[1]
  Population Apoptotic (%): 55% and 59%
  Population Healthy Nuclei (%): 78% and 76%
  Population Mitotic Cells (%): 44% and 40%
  Total Cell Count: 571 and 534
[2]
  Population Apoptotic (%): 71% and 70%
  Population Healthy Nuclei (%): 84% and 78%
  Population Mitotic Cells (%): 28% and 30%
  Total Cell Count: 446 and 461
[3]
  Population Apoptotic (%): 57% and 61%
  Population Healthy Nuclei (%): 79% and 77%
  Population Mitotic Cells (%): 42% and 38%
  Total Cell Count: 845 and 808
[4]
  Population Apoptotic (%): 72% and 81%
  Population Healthy Nuclei (%): 75%
  Population Mitotic Cells (%): 28% and 18%
  Total Cell Count: 456
[5]
  Population Apoptotic (%): 30% and 39%
  Population Healthy Nuclei (%): 79% and 83%
  Population Mitotic Cells (%): 69% and 60%
  Total Cell Count: 2082 and 1679
[6]
  Population Apoptotic (%): 82% and 80%
  Population Healthy Nuclei (%): 75%
  Population Mitotic Cells (%): 17% and 19%
  Total Cell Count: 675 and 612
